From ChEMBL document CHEMBL4715728, “New bifunctional antioxidant/σ1 agonist ligands: Preliminary chemico-physical and biological evaluation” (Bioorg Med Chem, 2016)
Active and inactive are the calls of the source. No cut-off for these calls is given here.

Tests used:
[1] = Cytotoxicity against Sprague-Dawley rat Cerebral cortex neuron assessed as LDH activity at 1 uM incubated for 24 hrs by LDH assay (reference value: […]); assay type: tissue-based
Summary of the method: (§1)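 Primary fetal rat cortical neurons, matured 8 days on poly-D-lysine, exposed 24 h at 37 °C to compound (0.1–100 µM; DMSO 0.5% or water vehicle). LDH released into 100 µl culture medium was measured by kit as the rate of NAD+ reduction (absorbance increase at 490 nm). Positive control was mitomycin C. Four independent experiments.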

[2] = Displacement of [3H]-DTG from Sigma 2 receptor in guinea pig brain membrane incubated for 120 mins in presence of sigma1 blocker (+)-SKF-10047 by liquid scintillation counting method; assay type: cell membranes, Cavia porcellus
[3] = Cytotoxicity against Sprague-Dawley rat Cerebral cortex neuron assessed as cell viability at 100 uM incubated for 24 hrs by MTT assay relative to control; assay type: tissue-based; settings: cerebral cortex neurons, read-out: Activity
Summary of the method: (§2)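 Primary fetal rat cortical neurons, matured 8 days, treated 24 h at 37 °C with compound (0.1–100 µM; 0.5% DMSO or water vehicle). MTT 0.7 mg/ml was then added for 30 min at 37 °C, and formazan was extracted with isopropanol/formic acid (95:5) and read at 560 nm. Untreated control was set as 100% viability. Four independent experiments.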

[4] = Stability of compound in fasted state stimulated intestinal fluid at pH 7.4 assessed as half life in presence of 10 mg/ml pancreatin by HPLC-UV assay; assay type: ADME; settings: for half-life: fasted state simulated intestinal fluid with pancreatin
Summary of the method: (§3)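 HCl buffer with pepsin or phosphate buffer with pancreatin (10 or 40 mg/ml), preincubated at 37 °C. Drug stock (50 µM in ethanol/fasted state intestinal fluid 1:9) added and shaken at 37 °C, 650 rpm. Samples quenched with ice-cold acetonitrile containing 0.5% formic acid, centrifuged at 2 °C, and the supernatant assayed by HPLC-UV. Three experiments.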

Mus musculus [5] = test: In vivo agonist activity at sigma 1 receptor in Swiss […] mouse assessed as modulation of morphine-induced analgesic effect by measuring tail flick latency at 1 mg/kg, ip measured after 90 mins by radiant heat tail-flick method; assay type: functional, organism-based
Cavia porcellus = organism: Cavia porcellus; test: Selectivity ratio of Ki for displacement of [3H]-DTG from sigma2 receptor in guinea pig brain membrane to Ki for displacement of [3H]-(+)-pentazocine from sigma1 receptor in guinea pig brain membrane; assay type: cell membranes
[6] = biological target: Sigma non-opioid intracellular receptor 1 (Cavia porcellus, UniProt Q60492); test: Displacement of [3H]-(+)-pentazocine from sigma1 receptor in guinea pig brain membrane incubated for 150 mins by liquid scintillation counting method; assay type: cell membranes
Summary of the method: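 Guinea pig brain membranes (500 µg protein) in 50 mM Tris-HCl pH 7.4 with 3 nM [3H]-(+)-pentazocine. […] Incubated 150 min at 37 °C, then filtered on PEI-soaked GF/B filters and counted by scintillation. Ki obtained by EBDA/LIGAND; three determinations.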

[7] = Cytotoxicity against Sprague-Dawley rat Cerebral cortex neuron assessed as LDH activity at 50 uM incubated for 24 hrs by LDH assay (reference value: […]); assay type: tissue-based; summary of the method: as §1
[8] = Antioxidant activity in Sprague-Dawley rat Cerebral cortex neuron assessed as total oxidative stress level by measuring H2O2 equivalents at 10 uM after 24 hrs (reference value: 2.3 +/- 0.3 umol/L); assay type: functional
Summary of the method: (§4)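 Primary cerebral cortex neurons from rat fetuses, grown on poly-D-lysine in neurobasal medium with fetal calf serum (5% CO2, 37 °C), tested after 8 days in culture. Compounds in DMSO (0.5%) or sterile water were added and incubated 24 h at 37 °C. Cells were washed in ice-cold PBS and homogenized in 0.9% saline. Intracellular TAC (Trolox equiv.) and TOS (H2O2 equiv.) were read by kit. Ascorbic acid 10 µM (TAC) and H2O2 25 µM (TOS) served as positive controls. Four independent experiments.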

[9] = Cytotoxicity against Sprague-Dawley rat Cerebral cortex neuron assessed as cell viability at 25 uM incubated for 24 hrs by MTT assay relative to control; assay type: tissue-based; settings: cerebral cortex neurons, read-out: Activity; summary of the method: as §2
[10] = Stability of compound in fasted state stimulated intestinal fluid at pH 7.4 assessed as half life in presence of 40 mg/ml pancreatin by HPLC-UV assay; assay type: ADME; settings: for half-life: fasted state simulated intestinal fluid with pancreatin; summary of the method: as §3
[11] = Stability of compound in rat plasma assessed as rate of compound hydrolysis by HPLC-UV assay; assay type: ADME, cell-free
Summary of the method: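 Citrated human or rat plasma diluted to 80% with 0.02 M phosphate buffer pH 7.4, 37 °C with shaking. Compound added from a 1 mg/ml acetonitrile stock. Aliquots deproteinized with 0.01 M HCl in methanol, centrifuged, and analyzed by HPLC-UV (C8 column, KH2PO4/methanol pH 2.5, 220 nm). Remaining intact compound plotted against time. Three experiments.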

Mus musculus [12] = test: In vivo agonist activity at sigma 1 receptor in Swiss […] mouse assessed as modulation of morphine-induced analgesic effect by measuring tail flick latency at 1 mg/kg, ip preincubated for 45 mins followed by morphine treatment after 90 mins by radiant heat tail-flick method; assay type: functional, organism-based; settings: time 135.0 min
[13] = Cytotoxicity against Sprague-Dawley rat Cerebral cortex neuron assessed as cell viability at 10 uM incubated for 24 hrs by MTT assay relative to control; assay type: tissue-based; settings: cerebral cortex neurons, read-out: Activity; summary of the method: as §2
[14] = Stability of compound in fasted state stimulated intestinal fluid at pH 7.4 assessed as rate of compound hydrolysis in presence of 40 mg/ml pancreatin by HPLC-UV assay; assay type: ADME; settings: simulated gi fluid; summary of the method: as §3
[15] = Antioxidant activity in Sprague-Dawley rat Cerebral cortex neuron assessed as total antioxidant capacity by measuring trolox equivalents at 10 uM after 24 hrs; assay type: functional; summary of the method: as §4
[16] = Stability of compound in fasted state stimulated intestinal fluid at pH 7.4 assessed as rate of compound hydrolysis in presence of 10 mg/ml pancreatin by HPLC-UV assay; assay type: ADME; settings: simulated gi fluid; summary of the method: as §3

Sequence of Sigma non-opioid intracellular receptor 1 (Q60492 whole entry): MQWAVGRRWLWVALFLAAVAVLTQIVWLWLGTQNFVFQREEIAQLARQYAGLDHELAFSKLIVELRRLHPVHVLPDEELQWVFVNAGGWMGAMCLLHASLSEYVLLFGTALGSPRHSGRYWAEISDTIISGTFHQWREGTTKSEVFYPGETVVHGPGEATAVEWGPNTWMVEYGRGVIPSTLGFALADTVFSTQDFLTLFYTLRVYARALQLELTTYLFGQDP

| Ki [2] | half-life [4] | Ratio Ki (Cavia porcellus) | Ki [6] | half-life [10] | Drug degradation [11] | Drug degradation [14] | Drug degradation [16] | t1/2 ([4]; simulated gi fluid) | t1/2 ([10]; simulated gi fluid) | Structure (SMILES) | Activity [1] | viability at 24 h, 100 µM [3] | Activity (Mus musculus [5]) | Activity [7] | Activity [8] | viability at 24 h, 25 µM [9] | Activity (Mus musculus [12]) | viability at 24 h, 10 µM [13] | TAC [15] |
| --- | --- | --- | --- | --- | --- | --- | --- | --- | --- | --- | --- | --- | --- | --- | --- | --- | --- | --- | --- |
| 1300 nM | 75.1 h | 448 | 2.9 nM | 32.3 h | 0.237 h⁻¹ | 0.021 h⁻¹ | 0.009 h⁻¹ | – | – | O=C(CCCCC1CCSS1)N1CCN(Cc2ccc(F)cc2)CC1 (stereo not drawn) | 0.28 mU/ml | 96.7% | inactive | 0.34 mU/ml | 0.4 µmol/L | 96% | Active | 97.2% | 12.6 mmol/L |
| – | 22.2 h | – | – | 9.58 h | – | 0.072 h⁻¹ | 0.031 h⁻¹ | – | – | O=C(CCCCC1CCSS1)N1CCN(Cc2ccccc2)CC1 (stereo not drawn) | 0.32 mU/ml | 95.4% | inactive | 0.34 mU/ml | 0.4 µmol/L | 96.8% | Active | 97.5% | 12.6 mmol/L |

More lines, now with the values behind:

| Structure (SMILES) | Ki [2] | half-life [4] | Ratio Ki (Cavia porcellus) | Ki [6] | half-life [10] | Drug degradation [11] | Drug degradation [14] | Drug degradation [16] | t1/2 ([4]; simulated gi fluid) | t1/2 ([10]; simulated gi fluid) | Activity [1] | viability at 24 h, 100 µM [3] | Activity (Mus musculus [5]) | Activity [7] | Activity [8] | viability at 24 h, 25 µM [9] | Activity (Mus musculus [12]) | viability at 24 h, 10 µM [13] | TAC [15] |
| --- | --- | --- | --- | --- | --- | --- | --- | --- | --- | --- | --- | --- | --- | --- | --- | --- | --- | --- | --- |
| O=C(CCCCC1CCSS1)OC1CCN(Cc2ccc(F)cc2)CC1 (stereo not drawn) | 6500 nM | – | 1580 | 4.1 nM | – | 1.238 h⁻¹ | – | – | Unstable | Unstable | 0.3 mU/ml | 95.6% | inactive | 0.32 mU/ml | 0.4 µmol/L | 97.1% | Active | 96.9% | 11.1 mmol/L |
| COc1ccc(CN2CCC(OC(=O)CCCCC3CCSS3)CC2)cc1 (stereo not drawn) | 1500 nM | 2.78 h | 484 | 3.1 nM | 2.83 h | 1.506 h⁻¹ | 0.245 h⁻¹ | 0.249 h⁻¹ | – | – | 0.29 mU/ml | 91.2% | – | 0.34 mU/ml | 0.4 µmol/L | 96.2% | – | 97.1% | 11 mmol/L |
| O=C(CCCCC1CCSS1)OC1CCN(Cc2ccccc2)CC1 (stereo not drawn) | – | 0.29 h | – | – | 0.09 h | – | 7.615 h⁻¹ | 2.389 h⁻¹ | – | – | 0.26 mU/ml | 97.8% | inactive | 0.3 mU/ml | 0.4 µmol/L | 98.1% | Active | 97.8% | 11.4 mmol/L |
| COc1ccc(CN2CCN(C(=O)CCCCC3CCSS3)CC2)cc1 (stereo not drawn) | 2460 nM | 60.9 h | 432 | 5.7 nM | 41.6 h | 0.168 h⁻¹ | 0.017 h⁻¹ | 0.011 h⁻¹ | – | – | 0.3 mU/ml | 89.3% | – | 0.34 mU/ml | 0.5 µmol/L | 95.3% | – | 96.1% | 10.9 mmol/L |
